These results are taken from ChEMBL document CHEMBL4613320, “Artemisinin Derivatives with Antimelanoma Activity Show Inhibitory Effect against Human DNA Topoisomerase 1” (ACS Med Chem Lett, 2020).

Experiment [1] concerns the target T1, DNA topoisomerase 1 (Homo sapiens) (UniProt P11387).
T1 sequence (whole entry): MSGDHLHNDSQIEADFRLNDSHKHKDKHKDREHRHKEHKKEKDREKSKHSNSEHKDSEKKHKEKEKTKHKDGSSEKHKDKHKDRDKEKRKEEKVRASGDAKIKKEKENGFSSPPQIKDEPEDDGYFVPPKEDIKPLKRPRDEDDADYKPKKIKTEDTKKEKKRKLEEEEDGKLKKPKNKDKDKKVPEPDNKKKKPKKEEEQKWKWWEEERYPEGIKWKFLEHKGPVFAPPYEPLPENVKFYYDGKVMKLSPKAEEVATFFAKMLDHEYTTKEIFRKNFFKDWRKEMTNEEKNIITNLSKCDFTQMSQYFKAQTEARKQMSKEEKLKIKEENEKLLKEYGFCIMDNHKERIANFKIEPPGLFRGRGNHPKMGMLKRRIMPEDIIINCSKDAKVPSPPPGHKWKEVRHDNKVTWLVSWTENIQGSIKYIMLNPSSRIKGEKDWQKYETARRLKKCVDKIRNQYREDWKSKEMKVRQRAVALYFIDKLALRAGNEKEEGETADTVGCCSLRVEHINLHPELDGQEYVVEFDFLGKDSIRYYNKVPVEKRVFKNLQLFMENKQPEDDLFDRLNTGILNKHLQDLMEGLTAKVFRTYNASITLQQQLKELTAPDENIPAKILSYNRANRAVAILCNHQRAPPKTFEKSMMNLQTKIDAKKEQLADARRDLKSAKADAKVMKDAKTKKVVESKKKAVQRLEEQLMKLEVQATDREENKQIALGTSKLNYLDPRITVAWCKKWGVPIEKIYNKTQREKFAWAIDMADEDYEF
Kind of experiment: Inhibition of human TOP1B expressed in Saccharomyces cerevisiae EKY3 lacking top1 assessed as reduction in yeast growth at 3 uM. In outline:
(§1)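 Wild-type human Top1 overexpressed from plasmids under the Gal-1–10 promoter in S. cerevisiae EKY3, which lacks the endogenous enzyme. Yeast growth sensitivity scored across compound concentrations. Controls were untreated cells and DMSO vehicle.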

A further experiment has as its system SK-MEL-24. Nature of the experiment: Cytotoxicity against human SK-MEL-24 cells assessed as reduction in cell viability measured after 24 hrs by MTT assay. The class given is functional, cell-based. The conditions noted are these: SK-MEL-24, 24 h. In general terms: Tetrazolium assays rely on reduction of a dye to a coloured formazan, in cell work by metabolically active cells.

Experiment [2] addresses T1, DNA topoisomerase 1 (Homo sapiens). Nature of the experiment: Inhibition of human TOP1B-medaited negatively supercoiled pBlue-Script KSII(+) DNA relaxation at 300 nM by ethidium bromide staining based gel electrophoresis method.
The species entered for a further experiment is Homo sapiens. Nature of the experiment: Inhibition of human TOP1B G363C mutant expressed in Saccharomyces cerevisiae EKY3 lacking top1 assessed as reduction in yeast growth at 1 to 30 uM. In outline: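 Human Top1 G363C mutant (glycine 363 to cysteine, camptothecin-resistant) expressed from plasmids under the Gal-1–10 promoter in S. cerevisiae EKY3, which lacks the endogenous enzyme. Yeast growth sensitivity read at a range of compound concentrations. Controls were untreated cells and DMSO vehicle.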

Experiment [3] in a line: Cytotoxicity against human C3PV cells assessed as reduction in cell viability measured after 24 hrs by MTT assay. In kind it is cell-based.
The next experiment deals with RPMI-7951. Nature of the experiment: Cytotoxicity against human RPMI7951 cells assessed as reduction in cell viability measured after 24 hrs by MTT assay. The class given is functional, cell-based. The settings on record: RPMI-7951, 24 h.
The target in experiment [4] is T1, DNA topoisomerase 1 (Homo sapiens). Kind of experiment: Inhibition of human TOP1B-medaited negatively supercoiled pBlue-Script KSII(+) DNA relaxation at 0.3 to 30 uM by ethidium bromide staining based gel electrophoresis method.
Experiment [5] has the same target. Kind of experiment: Inhibition of human TOP1B expressed in Saccharomyces cerevisiae EKY3 lacking top1 assessed as reduction in yeast cell growth at 1 to 30 uM. The method, boiled down:
as §1

The target is the same in experiment [6]. Kind of experiment: Inhibition of human TOP1B expressed in Saccharomyces cerevisiae EKY3 lacking top1 assessed as reduction in yeast cell growth at 30 uM. In outline: as §1
The target is the same in experiment [7]. Kind of experiment: Inhibition of human TOP1B expressed in Saccharomyces cerevisiae EKY3 lacking top1 assessed as reduction in yeast cell growth at 10 uM. The method, boiled down: as §1
Experiment [8] shares this target. Nature of the experiment: Inhibition of human TOP1B expressed in Saccharomyces cerevisiae EKY3 lacking top1 assessed as induction of cell cycle defect at 30 uM measured after 24 hrs.

Active and inactive are the calls of the source. The rule behind the calls is not given here.

Take `CCc1c2c(nc3ccc(OC(=O)CCC(=O)O[C@@H]4O[C@@H]5O[C@]6(C)CC[C@H]7[C@H](C)CC[C@@H]([C@H]4C)[C@@]57OO6)cc13)-c1cc3c(c(=O)n1C2)COC(=O)[C@]3(O)CC`: the inhibition result (in experiment [1]; in experiment [2]; in the experiment filed under Homo sapiens) was “Active” in each case. Further, the figures for the half-inhibitory concentration (IC50) (in the experiment on SK-MEL-24; in experiment [3]; in the experiment with RPMI-7951) were 320 nM, 3200 nM and 50 nM, respectively.
Take `CC[C@@]1(OC(=O)CCC(=O)O[C@@H]2O[C@@H]3O[C@]4(C)CC[C@H]5[C@H](C)CC[C@@H]([C@H]2C)[C@@]35OO4)C(=O)OCc2c1cc1n(c2=O)Cc2cc3ccccc3nc2-1`: the inhibition result in experiment [4] and in experiment [5] was “Active” throughout. For the same compound, the IC50 came to 850 nM with SK-MEL-24, 300 nM in experiment [3] and 17300 nM in the experiment on RPMI-7951.
As for `COc1cc(/C=C/C(=O)CC(=O)/C=C/c2ccc(OC(=O)CCC(=O)O[C@@H]3O[C@@H]4O[C@]5(C)CC[C@H]6[C@H](C)CC[C@@H]([C@H]3C)[C@@]46OO5)c(OC)c2)ccc1O`, the inhibition result in experiment [4] and in experiment [6] was “Active” each time.
`CCc1c2c(nc3ccc(O)cc13)-c1cc3c(c(=O)n1C2)COC(=O)[C@]3(O)CC` [7-ETHYL-10-HYDROXYCAMPTOTHECIN]: the half-maximal inhibitory concentration (IC50) in the experiment with SK-MEL-24 was determined as 480 nM; in experiment [3], 510 nM; in the experiment on RPMI-7951, 260 nM.
As for `CC(=O)O[C@H]1C(=O)[C@@]2(C)[C@H]([C@H](OC(=O)c3ccccc3)[C@]3(O)C[C@H](OC(=O)[C@H](O)[C@@H](NC(=O)c4ccccc4)c4ccccc4)C(C)=C1C3(C)C)[C@]1(OC(C)=O)CO[C@@H]1C[C@@H]2O` [PACLITAXEL], the IC50 with SK-MEL-24 is 4730 nM; in experiment [3], 78900 nM; in the experiment with RPMI-7951, 13 nM.
As to `C[C@@H]1CC[C@H]2[C@@H](C)C(=O)O[C@@H]3O[C@@]4(C)CC[C@@H]1[C@]32OO4`, in [5], the inhibition result is “inactive”.
Regarding `C[C@H]1[C@H](OC(=O)CCC(=O)OCCc2ccc(O)cc2)O[C@@H]2O[C@]3(C)CC[C@H]4[C@H](C)CC[C@@H]1[C@@]24OO3`, the inhibition entry in experiment [4], in experiment [7] and in experiment [8] was “Active” each time. Further, the inhibition entry in the experiment filed under Homo sapiens was “inactive”.
`C[C@H]1[C@H](OC(=O)CCC(=O)O)O[C@@H]2O[C@@]3(C)CC[C@H]4[C@H](C)CC[C@@H]1[C@@]24OO3`: the inhibition entry in [4] was “Active”. In addition, in experiment [6], the inhibition entry was “inactive”.
In the case of `COc1cc(/C=C/C(=O)CC(=O)/C=C/c2ccc(OC(=O)CCC(=O)O[C@@H]3O[C@@H]4O[C@]5(C)CC[C@H]6[C@H](C)CC[C@@H]([C@H]3C)[C@@]46OO5)cc2)ccc1OC(=O)CCC(=O)O[C@@H]1O[C@@H]2O[C@]3(C)CC[C@H]4[C@H](C)CC[C@@H]([C@H]1C)[C@@]24OO3`, the inhibition result in [5] is “inactive”.
Turning to `C[C@H]1[C@H](OC(=O)CCC(=O)Oc2ccc(CCO)cc2)O[C@@H]2O[C@]3(C)CC[C@H]4[C@H](C)CC[C@@H]1[C@@]24OO3`, the inhibition entry in experiment [4] and in experiment [7] was “Active” throughout. In the experiment filed under Homo sapiens, the inhibition result was “inactive”.
Regarding `C=C(C)[C@H]1CC=C(COC(=O)CCC(=O)O[C@@H]2O[C@@H]3O[C@@]4(C)CC[C@H]5[C@H](C)CC[C@@H]([C@H]2C)[C@@]35OO4)CC1`, the inhibition entry in experiment [5] is “inactive”.
With `C[C@H]1[C@H](O)O[C@@H]2O[C@@]3(C)CC[C@H]4[C@H](C)CC[C@@H]1[C@@]24OO3`, the inhibition result in experiment [6] is “inactive”.
For the compound `CC[C@@]1(O)C(=O)OCc2c1cc1n(c2=O)Cc2cc3ccccc3nc2-1` [CAMPTOTHECIN], the IC50 was found to be 460 nM with SK-MEL-24, 450 nM in experiment [3] and 220 nM in the experiment with RPMI-7951.
For `C[C@H]1[C@H](OCCc2ccc(O)cc2)O[C@@H]2O[C@]3(C)CC[C@H]4[C@H](C)CC[C@@H]1[C@@]24OO3`, in experiment [6], the inhibition result was “Active”.

A word on the IC50: it is the concentration that inhibits the measured activity by half.
